Measurements gathered from unrelated publications.
Compare with care: the assays were run in different laboratories.
Target: BMP-2-inducible protein kinase (BMP2K, Homo sapiens, UniProt Q9NSY1)

| Compound | assay | setting | remaining binding [%] |
| --- | --- | --- | --- |
| O=C(c1ccc(Nc2ncc(Cl)c(-c3ccc(Cl)s3)n2)cc1)N1CCC(N2CCCC2)CC1 | binding, competition with immobilised ligand | 1 µM | 0.1 |
| N[C@@H]1CCN(c2nccc(-c3cnn4ncccc34)n2)C1 | binding | 1 µM | 100 |
| Nc1ncc2c(n1)-c1c([nH]c3ccc(C#CC4CC4)cc13)CCCC2 | binding, competition with immobilised ligand | 1 µM | 88 |
| O=C(NCCCN1CCOCC1)c1ccc(Nc2ncc(Cl)c(-c3ccc(Cl)s3)n2)cc1 | binding, competition with immobilised ligand | 1 µM | 0.1 |
| FC(F)(F)Oc1cccc(-c2cnc3ccc(-c4ccncc4)nn23)c1 | binding, competition with immobilised ligand | 5 µM | 8.3 |
| Cc1cc(NC(=O)c2cccc(S(F)(F)(F)(F)F)c2)cc(-n2ccn3nc(-c4cccnc4)cc23)c1 | cell-free assay, competition with immobilised ligand | 1 µM | 65.9 |
| COc1ncc2cc3ccccc3nc2c1C#N | cell-free assay, competition with immobilised ligand | 5 µM | 100 |
| CNC(=O)c1ccc(Nc2ncc(C(F)(F)F)c(NCc3nccnc3N(C)S(C)(=O)=O)n2)cc1 | cell-free assay, competition with immobilised ligand | 0.1 µM | 81 |
| CNC(=O)[C@@H]1CC[C@@H](n2c(-c3ccc4cnccc4c3)nc3ccc(C(=O)NCc4cccc(C(N)=O)c4)cc32)C1 | binding, competition with immobilised ligand | 1 µM | 95 |
| O=C1NC(c2ccccn2)Sc2ccccc21 (stereo not shown) | cell-free assay, competition with immobilised ligand | 1 µM | 88 |
| CN(C)c1nccc(-c2cnn3ncccc23)n1 | binding | 1 µM | 100 |
| c1cncc(-c2cccc(Nc3nccc(NC4CCCCC4)n3)c2)c1 | binding, competition with immobilised ligand | 10 µM | 21 |
| Cc1c(C(=O)O)cc(-c2ccc(C3CCNCC3)cc2)c2ccc(-c3ccc(C(F)(F)F)cc3)cc12 | binding, competition with immobilised ligand | 1 µM | 83 |
| CC1CCCN1c1nccc(-c2cnn3ncccc23)n1 (stereo not shown) | binding | 1 µM | 95 |
| COc1cc(-c2cn(C3CCc4c(F)cccc4N(CC(F)(F)F)C3=O)nn2)ccc1-n1cnc(C)c1 (stereo not shown) | cell-free assay, competition with immobilised ligand | 1 µM | 100 |
| O=C(Nc1c[nH]nc1C(=O)NC1CCNCC1)c1cc(F)cc(F)c1 | binding, competition with immobilised ligand | 1 µM | 53 |
| CN(C)c1nccc(-c2cnc3ncccn23)n1 | binding | 1 µM | 100 |
| O=C(O)[C@H]1[C@H](Cn2nnc3ccccc3c2=O)CC[C@@H]1C(=O)c1ccc(OCCC2CCOCC2)cc1 | cell-free assay, competition with immobilised ligand | 1 µM | 86 |
| C[C@H]1CCN(c2nccc(-c3cnn4ncccc34)n2)C1 | binding | 1 µM | 83 |
| COc1cnc(Nc2cccc(S(N)(=O)=O)c2)nc1N1CCN(c2ccccc2)C(=O)C1 | binding, competition with immobilised ligand | 1 µM | 80 |
| COc1ccnn2ncc(-c3ccnc(N(C)C)n3)c12 | binding | 1 µM | 100 |
| O=C(c1ccc(Nc2ncc(Cl)c(-c3cc4ccccc4s3)n2)cc1)N1CCC(N2CCCC2)CC1 | binding, competition with immobilised ligand | 1 µM | 0 |
